Measured values published in ChEMBL document CHEMBL4425120, “N1-Azinylsulfonyl-1H-indoles: 5-HT6 Receptor Antagonists with Procognitive and Antidepressant-Like Properties” (ACS Med Chem Lett, 2016).
The source made the active and inactive calls. The rule behind the calls is not given here.

Key:
[1] = test system: Rattus norvegicus; test: Antianxietic activity in Wistar rat assessed as increase in number of shocks accepted at 0.1 to 1 mg/kg, ip measured for 5 mins by Vogel conflict drinking test; assay type: functional, organism-based
[2] = target: 5-hydroxytryptamine receptor 2A (Homo sapiens, UniProt P28223); test: Displacement of [3H]-Ketanserin from human 5-HT2A receptor expressed in HEK293 cells by microbeta liquid scintillation counting; assay type: cell-based
Chain of 5-hydroxytryptamine receptor 2A (P28223 whole entry): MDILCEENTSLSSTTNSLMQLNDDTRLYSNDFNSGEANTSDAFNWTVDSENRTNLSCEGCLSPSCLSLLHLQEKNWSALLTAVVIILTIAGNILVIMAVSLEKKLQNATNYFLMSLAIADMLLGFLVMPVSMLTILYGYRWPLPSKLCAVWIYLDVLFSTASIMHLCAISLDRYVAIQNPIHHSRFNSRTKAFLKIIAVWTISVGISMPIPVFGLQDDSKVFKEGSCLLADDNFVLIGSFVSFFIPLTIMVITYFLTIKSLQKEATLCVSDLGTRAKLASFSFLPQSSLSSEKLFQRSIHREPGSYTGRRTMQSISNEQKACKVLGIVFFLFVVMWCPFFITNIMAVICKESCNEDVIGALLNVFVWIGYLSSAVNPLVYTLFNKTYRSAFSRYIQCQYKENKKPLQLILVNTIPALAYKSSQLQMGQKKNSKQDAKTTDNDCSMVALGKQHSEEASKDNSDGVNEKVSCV
Method in brief: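 Ki values reported as the mean of two independent radioligand binding experiments.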

[3] = target: Adrenergic receptor alpha-1 (Rattus norvegicus) (UniProt P15823+P23944+P43140); test: Displacement of [3H]prazosin from rat cerebral cortex adrenergic alpha 1 receptor after 60 mins by scintillation counting
[4] = Toxicity in Sprague-Dawley rat assessed as effect on locomotory activity at 0.1 to 1 mg/kg, ip measured for 5 mins by open field test; assay type: organism-based; settings: in vivo
[5] = species: Homo sapiens; test: Selectivity ratio of Ki for human 5-HT7B receptor expressed in HEK293 cells to Ki for human 5-HT6 receptor expressed in HEK293 cells; assay type: cell-based
[6] = test system: Rattus norvegicus; test: Antianxietic activity in Wistar rat assessed as increase in number of licks accepted at 0.1 to 1 mg/kg, ip measured for 5 mins by Vogel conflict drinking test; assay type: functional, organism-based
[7] = target: Cytochrome P450 3A4 (Homo sapiens, UniProt P08684); test: Inhibition of human CYP3A4 expressed in supersomes assessed as testosterone 6beta-hydroxylation after 15 mins by HPLC analysis; assay type: ADME
Chain of Cytochrome P450 3A4 (P08684 whole entry): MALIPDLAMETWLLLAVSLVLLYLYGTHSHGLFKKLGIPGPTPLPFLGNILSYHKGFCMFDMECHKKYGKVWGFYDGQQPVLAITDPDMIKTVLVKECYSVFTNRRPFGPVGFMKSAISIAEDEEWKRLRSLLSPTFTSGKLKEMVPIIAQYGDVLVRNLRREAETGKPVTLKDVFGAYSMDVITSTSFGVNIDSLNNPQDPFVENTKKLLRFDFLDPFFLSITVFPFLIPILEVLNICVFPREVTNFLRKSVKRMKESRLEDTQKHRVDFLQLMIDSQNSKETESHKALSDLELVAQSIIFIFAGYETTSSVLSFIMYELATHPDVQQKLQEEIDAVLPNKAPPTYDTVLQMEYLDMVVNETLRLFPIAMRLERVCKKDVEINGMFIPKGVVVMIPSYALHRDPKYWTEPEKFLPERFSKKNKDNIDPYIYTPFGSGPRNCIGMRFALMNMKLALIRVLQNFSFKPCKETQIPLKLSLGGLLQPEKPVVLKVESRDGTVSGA

[8] = target: D(3) dopamine receptor (Homo sapiens, UniProt P35462); test: Antagonist activity at human recombinant dopamine D3 receptor expressed in CHO cells assessed as inhibition of dopamine-induced cAMP accumulation after 30 mins by HTRF assay; assay type: functional, cell-based
Chain of D(3) dopamine receptor (P35462 whole entry): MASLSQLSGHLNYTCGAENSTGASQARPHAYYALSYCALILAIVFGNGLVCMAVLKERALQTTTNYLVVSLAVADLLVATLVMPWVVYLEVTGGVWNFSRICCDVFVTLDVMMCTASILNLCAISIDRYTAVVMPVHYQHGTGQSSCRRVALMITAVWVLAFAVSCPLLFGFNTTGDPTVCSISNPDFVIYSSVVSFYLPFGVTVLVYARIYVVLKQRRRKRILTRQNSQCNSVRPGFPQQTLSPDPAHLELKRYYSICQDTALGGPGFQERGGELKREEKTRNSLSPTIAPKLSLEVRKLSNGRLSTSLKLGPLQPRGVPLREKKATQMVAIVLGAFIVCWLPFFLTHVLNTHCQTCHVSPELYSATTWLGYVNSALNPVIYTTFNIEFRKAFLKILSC

[9] = Drug uptake in Wistar rat brain at 3 mg/kg, ip after 30 mins by LC-MS/MS analysis; assay type: ADME, organism-based; settings: read-out: Drug uptake
Method in brief: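 Male Wistar rats received a single 3 mg/kg i.p. dose. Brain and plasma drug levels were measured at 15, 30 and 90 min after dosing. Brain level is expressed as ng/g tissue, alongside the brain-to-plasma concentration ratio.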

[10] = test system: Rattus norvegicus; test: Cognitive enhancing effect in ip dosed Sprague-Dawley rat assessed as reversal of PCP induced memory deficit administered 1 hour and 15 mins before familiarization phase by novel object recognition test; assay type: functional; settings: for minimal effective dose: read-out: MED
Method in brief: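 Memory deficit induced with PCP in rats. Test and reference agents were given i.p., and the reversal of the deficit in novel-object recognition was scored. Data are mean ± SEM, n = 7–12 animals per group, compared against the vehicle and PCP groups.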

[11] = test system: Rattus norvegicus; test: Antidepressant activity in Sprague-Dawley rat assessed as increase in climbing time at 0.1 mg/kg, ip adminstered 60 mins prior to testing measured for 5 mins by forced swimming test; assay type: functional, organism-based
Method in brief: (§1)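 Modified forced swim test in rats with i.p. dosing. Immobility time and climbing time were scored. Data are mean ± SEM, n = 7–8 animals per group, compared against the vehicle-treated group.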

[12] = target: Muscarinic acetylcholine receptor M5 (Homo sapiens) (UniProt P08912); test: Displacement of [3H]4-DAMP from human recombinant muscarinic M5 receptor expressed in CHO cells after 60 mins by scintillation counting; assay type: cell-based
Chain of Muscarinic acetylcholine receptor M5 (Homo sapiens) (P08912 whole entry): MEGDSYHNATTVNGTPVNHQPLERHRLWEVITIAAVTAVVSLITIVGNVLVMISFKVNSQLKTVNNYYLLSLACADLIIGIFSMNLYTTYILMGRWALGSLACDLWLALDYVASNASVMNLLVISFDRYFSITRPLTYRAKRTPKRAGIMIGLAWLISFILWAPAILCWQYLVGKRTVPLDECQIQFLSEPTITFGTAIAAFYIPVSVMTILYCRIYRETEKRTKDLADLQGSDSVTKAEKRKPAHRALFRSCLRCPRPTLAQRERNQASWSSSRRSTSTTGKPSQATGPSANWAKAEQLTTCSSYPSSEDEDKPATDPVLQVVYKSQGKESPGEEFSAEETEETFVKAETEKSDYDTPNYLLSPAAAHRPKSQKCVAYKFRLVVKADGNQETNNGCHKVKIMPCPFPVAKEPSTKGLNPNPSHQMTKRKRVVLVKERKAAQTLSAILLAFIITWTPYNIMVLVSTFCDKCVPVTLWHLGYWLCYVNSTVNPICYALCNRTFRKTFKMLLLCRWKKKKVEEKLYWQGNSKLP

[13] = test system: Rattus norvegicus; test: Antianxietic activity in Wistar rat assessed as increase in number of shocks accepted at 0.3 to 3 mg/kg, ip measured for 5 mins by Vogel conflict drinking test; assay type: functional, organism-based
[14] = test system: Rattus norvegicus; test: Antianxietic activity in Wistar rat assessed as increase in number of licks accepted at 0.3 to 3 mg/kg, ip measured for 5 mins by Vogel conflict drinking test; assay type: functional, organism-based
[15] = test system: Rattus norvegicus; test: Antidepressant activity in Sprague-Dawley rat assessed as reduction in immobility time at 0.1 mg/kg, ip adminstered 60 mins prior to testing measured for 5 mins by forced swimming test; assay type: functional, organism-based; method in brief: as §1

| SMILES | Activity [1] | Ki [2] | inhibition [3] | Activity [4] | Ratio Ki [5] | Activity [6] | IC50 [7] | inhibition [8] | concentration at 0.5 h [9] | Activity [10] | minimal effective dose [10] | Activity [11] | inhibition [12] | Activity [13] | Activity [14] | Activity [15] |
| --- | --- | --- | --- | --- | --- | --- | --- | --- | --- | --- | --- | --- | --- | --- | --- | --- |
| COc1ccc2c(c1)c(C1=CCNCC1)cn2S(=O)(=O)c1ccc2cccnc2c1 | inactive | 1000 nM | 41% | Non-Toxic | 70 | inactive | 20 µM | inactive | 21.9 ng/g | Dose-dependent effect | 1 mg/kg |  |  |  |  |  |
| COc1ccc2c(c1)c(C1=CCNCC1)cn2S(=O)(=O)c1cncc2ccccc12 |  | 3350 nM | 40% | Non-Toxic | 70 |  | 26 µM | inactive | 18.6 ng/g | Dose-dependent effect | 1 mg/kg | Active | 3% | inactive | inactive | Active |
